Holding throughout (type): ADME, organism-based
Data set [1] can be described thus: Volume of distribution at steady state in Sprague-Dawley rat at 0.5 mg/kg, iv and 1 mg/kg, po. Particulars: in vivo, read-out: Vdss. The gist of the method: (§1)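 Male Sprague-Dawley rats given 0.5 mg free base/kg iv bolus and 1 mg/kg po. Blood compound levels measured by protein precipitation and HPLC-MS/MS.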
A short description of data set [2]: Ratio of drug level in brain to blood in Sprague-Dawley rat at 0.5 mg/kg, iv and 1 mg/kg, po after 1 hr. Particulars: brain/whole blood, read-out: BBR.
Data set [3] is described as follows: Half life in Sprague-Dawley rat at 0.5 mg/kg, iv and 1 mg/kg, po. Particulars: in vivo. Summed up:
as §1

The nature of data set [4]: Clearance in Sprague-Dawley rat blood at 0.5 mg/kg, iv and 1 mg/kg, po. Particulars: whole blood. Summed up: as §1
The nature of data set [5]: Oral bioavailability in Sprague-Dawley rat at 1 mg/kg. As to conditions: in vivo. Summed up:
as §1

The half-life is how long it takes for the measured level to halve. Higher therefore signals slow decline. Turning to `Cc1ccc2c(N3CCN(CCc4cccc5c4OCc4c(C(=O)N(C)C)ncn4-5)CC3)cccc2n1`, the Vd in data set [1] was determined as 3.5 L/kg. In addition, the Kp at 1 h in data set [2] was found to be 1.8. Moreover, in data set [3], the half-life was 2.1 h. Moreover, in data set [4], the clearance was 29 mL/min/kg. In data set [5], the bioavailability stood at 50%.
Taken in the same sequence, the figures for `Cc1ccc2c(N3CCN(CCc4cccc5c4OCc4c(C(N)=O)ncn4-5)CC3)cccc2n1` were 2.9 L/kg, 1.1, 4.4 h, 10 mL/min/kg and 45%.
On the same counts, the results for `Cc1ccc2c(N3CCN(CCc4cccc5c4OCc4nnc(C)n4-5)CC3)cccc2n1` are 1.6 L/kg, 0.5, 1.8 h, 12 mL/min/kg and 51%.
Taken in the same sequence, the figures for `CNC(=O)c1ncn2c1COc1c(CCN3CCN(c4cccc5nc(C)ccc45)CC3)cccc1-2` were 3.8 L/kg, 2.4, 6.3 h, 8 mL/min/kg and 104%.
Turning to `Cc1ccc2c(N3CCN(CCc4cccc5c4OCc4c(C(=O)N6CCOCC6)ncn4-5)CC3)cccc2n1`, the Vd in data set [1] turned out to be 5.5 L/kg. In data set [2], the Kp at 1 h amounted to 1.7. The molecule also had a half-life in data set [3] of 7.6 h. In addition, the clearance in data set [4] was determined as 12 mL/min/kg. Also, the bioavailability in data set [5] is 65%.
`CC(=O)c1ncn2c1COc1c(CCN3CCN(c4cccc5nc(C)ccc45)CC3)cccc1-2`: the Vd in data set [1] amounted to 7.1 L/kg. Also, the Kp at 1 h in data set [2] came to 2.7. Moreover, the half-life in data set [3] was 8.7 h. Moreover, the clearance in data set [4] was 10 mL/min/kg. Further, the bioavailability in data set [5] came out at 43%.
As to `Cc1ccc2c(N3CCN(CCc4cccc5c4OCc4c(C#N)ncn4-5)CC3)cccc2n1`, the Vd in data set [1] was determined as 3.9 L/kg. The Kp at 1 h in data set [2] stood at 1.6. Further, in data set [3], the half-life was 5.1 h. The molecule further yielded a clearance in data set [4] of 10 mL/min/kg. For the same molecule, the bioavailability in data set [5] worked out at 48%.
Taken in the same sequence, the figures for `Cc1ccc2c(N3CCN(CCc4cccc5c4OCc4c(C(=O)N6CCCC6)ncn4-5)CC3)cccc2n1` were 5 L/kg, 3.2, 3.1 h, 20 mL/min/kg and 43%.

The record behind these values is ChEMBL document CHEMBL1240442, “Design and synthesis of novel tricyclic benzoxazines as potent 5-HT(1A/B/D) receptor antagonists leading to the discovery of 6-{2-[4-(2-methyl-5-quinolinyl)-1-piperazinyl]ethyl}-4H-imidazo[5,1-c][1,4]benzoxazine-3-carboxamide (GSK588045)” (J Med Chem, 2010).
